These results are taken from article PMC6226330 (ACS Infectious Diseases, 2018).

In one data set the test system is MSSA. Kind of data set: Bacterial burden ex vivo. It counts as in vivo, rat. To be noted: four doses of 200 mg/kg subcutaneously over 20 h; untreated 8.4 ± 0.1.
The test system of the next data set is MRSA. Put plainly: Bacterial burden ex vivo. It counts as in vivo, rat. To be noted: four doses of 200 mg/kg subcutaneously over 20 h; untreated 9.0 ± 0.2.
The test system of data set [1] is S. aureus (Newman). Kind of data set: Rat triceps infection versus sterile inflammation model, PET/CT and ex vivo. It counts as in vivo. To be noted: for PET signal at infection site versus sterile inflammation: [18F]FDG PET, 60–80 min postinjection, P = 0.2, n = 4; for infected triceps to inflamed triceps ratio: PET. The gist of the method: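 Rats received live S. aureus Newman (50 μL) in the right triceps and heat-killed bacteria in BHI (50 μL) in the left. After 20–24 h, tracer was given IV and dynamic PET/CT run up to 120 min. Uptake was %ID/cc, with blood taken from the left ventricle (n = 7, mean ± SEM). Ex vivo gamma counting gave %ID/g (n = 6). Groups were compared by two-tailed Mann-Whitney U test.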

The test system of data set [2] is S. aureus. Kind of data set: In vitro uptake of 2-[18F]F-PABA by S. aureus. Format: cell-based. In a few lines: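 Cells were incubated with 10 kBq/mL 2-[18F]F-PABA at 37 °C with rapid agitation, with graded PABA concentrations for blocking. Cells were then pelleted, washed three times in PBS, and gamma-counted. At least six replicates were run per point. Data were expressed as percentage or normalized to total protein (Bradford).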

In a further data set the test system is J774 murine macrophages. Put plainly: In vitro uptake of 2-[18F]F-PABA by mammalian cells. Format: cell-based. The gist of the method:
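J774.1 murine macrophages were cultured in RPMI GlutaMAX with 10% heat-inactivated FBS at 37 °C, 5% CO2. Tracer accumulation was gamma-counted in parallel with bacterial strains. At least six replicates were run. Values were expressed as percentage or normalized to total protein (Bradford).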

The subject of data set [3] is S. aureus (Newman). Kind of data set: Mouse S. aureus thigh infection model, PET and ex vivo biodistribution. Format: in vivo.
Data set [4] deals with S. aureus. Format: in vivo, rat. To be noted: tracer containing 2 mg 19F-PABA, two hours after injection, ex vivo. In a few lines:
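Rats carried live S. aureus Newman in the right triceps and heat-killed bacteria in BHI in the left triceps (sterile inflammation). They received 29.6–37 MBq tracer spiked with 2 mg 19F-PABA via the tail vein. At 2 h animals were sacrificed. Organ radioactivity was gamma-counted and bacterial load determined by plating and CFU enumeration.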

The subject of another data set is MSSA and MRSA. It counts as in vivo, rat. The gist of the method:
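Female Sprague-Dawley rats (10 weeks) received 50 μL S. aureus Newman (MSSA) in the right triceps and MRSA ATCC BAA1762 in the left triceps, each at 8 log10 CFU. Oxacillin began 2–4 h after infection: 4 subcutaneous 200 mg/kg doses over 20 h. Tracer was 22.2–44.4 MBq in saline by tail-vein catheter under anesthesia. PET/CT was done 2–4 h after the last dose.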

Data set [5] has as its system S. aureus. Kind of data set: Compartment PK model of dynamic 2-[18F]F-PABA PET data. It counts as in vivo, rat. To be noted: after 2 h, simulation with compartment PK model. In a few lines: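 Dynamic PET data came from blood and the infected right triceps of S. aureus-infected rats. Specific and nonspecific activities at the sites were then simulated.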
Where [6] appears, read: group not treated with oxacillin.
[7] abbreviates: oxacillin-treated, four doses of 200 mg/kg.

Where two headings read alike, the source gives them in different places.

Take `Cc1onc(-c2ccccc2)c1C(=O)N[C@@H]1C(=O)N2[C@@H]1SC(C)(C)[C@@H]2C(=O)O` [oxacillin]: the “bacterial burden in right triceps (MSSA infection)” value in the data set on MSSA is 6.4 ± 0.4 log10 CFU/g. Besides, in the data set with MRSA, the “bacterial burden in left triceps (MRSA infection)” value is 8.2 ± 0.3 log10 CFU/g.
`OC[C@H]1OC(O)[C@H]([18F])[C@@H](O)[C@@H]1O` (stereo partly shown) [[^18F]FDG, [^18F]fluorodeoxyglucose, reference compound]: the “PET signal at infection site versus sterile inflammation” value with S. aureus (Newman) [1] is listed as “not significantly different”; in the data set with S. aureus (Newman) [1] (listed as [^18F]F-FDG) it was “no difference”.
`Nc1ccc(C(=O)O)c([18F])c1` [2-[^18F]F-PABA, 2-[^18F]fluoro-p-aminobenzoic acid]: the “accumulation in viable versus heat-killed bacteria” value in the data set with S. aureus [2] (S. aureus ATCC 29213) is “rapidly accumulated in viable cells but not in heat-killed bacteria”. For the same compound, the “accumulation in clinical strains” value in the data set on S. aureus [2] (four MSSA and six MRSA clinical strains) is reported as “accumulates in all the clinical strains tested”. Further, in the data set on J774 murine macrophages, the “accumulation in mammalian cells” value is “not in mammalian cells”. Further, the “tracer level in infected versus uninfected thighs” value in the data set with S. aureus (Newman) [3] (mouse thigh infection) is given as “significantly higher levels of tracer were found in the infected thighs than in uninfected thighs”. Further, the elimination result in the data set with S. aureus (Newman) [3] (mouse, PET and ex vivo tissue analysis) is “rapidly eliminated mainly through renal clearance”. For the same compound, the “infected triceps to inflamed triceps ratio” value in the data set on S. aureus (Newman) [1] (60 min) is 5.52; with S. aureus (Newman) [1] (120 min), 7.95; in the data set with S. aureus (Newman) [1] (after 10 min) it was around 2 fold. In the data set with S. aureus (Newman) [1] (post-mortem ex vivo analysis, %ID/g), the “signal in infected triceps compared to inflamed muscle” value is listed as 4.30 ± 0.82. Moreover, the “ratio of 2-[18F]F-PABA in infected triceps compared to inflamed muscle” value in the data set on S. aureus [4] was 9.38 ± 2.43. Besides, the “PET signal in left triceps (MRSA infection)” value in the data set with MSSA and MRSA (setting [6]) was found to be 0.096 ± 0.039 %ID/cc; in the data set on MSSA and MRSA (setting [7]), 0.079 ± 0.036 %ID/cc. Besides, the “PET signal in right triceps (MSSA infection)” value is reported as 0.087 ± 0.041 %ID/cc in the data set on MSSA and MRSA (setting [6]); 0.025 ± 0.015 %ID/cc in the data set with MSSA and MRSA (setting [7]). The “share of total activity at site of infection from specific accumulation” value in the data set on S. aureus [5] is listed as around 60%.
